This note sets out measurements from ChEMBL document CHEMBL1146592, “Structures of new friedelane-type triterpenes and eudesmane-type sesquiterpene and aldose reductase inhibitors from Salacia chinensis” (J Nat Prod, 2003).

The inhibition is the relative decrease from the control value, in per cent. Read a low inhibition as a weak effect. As a reminder, the IC50 is the concentration needed to halve the response being measured. Read a low IC50 as higher potency.

Test [1] addresses Aldo-keto reductase family 1 member B1 (Rattus norvegicus) (UniProt P07943). Put plainly: Inhibition of aldose reductase in rat lens homogenate at 100 uM. The method in brief:
(§1)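 Crude enzyme was supernatant of rat lens homogenate. Reaction was started with NADPH at 30 °C, run 30 min and stopped with HCl. NADP was converted to a fluorescent product with NaOH/imidazole at 60 °C for 20 min. Read-out was fluorescence at ex 360/em 460 nm.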

Test [2] concerns the target Aldo-keto reductase family 1 member B1 (Rattus norvegicus, UniProt P07943). Kind of test: Inhibition of aldose reductase in rat lens homogenate. The method in brief: as §1
Test [3] addresses Aldo-keto reductase family 1 member B1 (Rattus norvegicus) (UniProt P07943). Put plainly: Inhibition of aldose reductase in rat lens homogenate at 30 uM. The method in brief:
as §1

Regarding `COc1cc([C@H]2c3c(cc(OC)c(O)c3OC)C[C@@H](CO)[C@@H]2CO)cc(OC)c1O`, in test [1], the inhibition came to 10%. In test [2], this compound gave an IC50 greater than 100 µM.

Take `CC1(C)C(=O)CC[C@]2(C)[C@H]3CC=C4[C@@H]5C[C@](C)(C(=O)O)C[C@H](O)[C@]5(C)CC[C@@]4(C)[C@]3(C)CC[C@@H]12`: the inhibition in test [1] worked out at 25%. This compound returned an IC50 in test [2] greater than 100 µM.

As for `CC1(C)CC[C@]2(C)CC[C@]3(C)C(=CC[C@@H]4[C@@]5(C)CCC(=O)C(C)(C)[C@@H]5CC[C@]43C)[C@@H]2C1`, the inhibition in test [1] is 3%. Moreover, in test [2], the half-inhibitory concentration (IC50) was greater than 100 µM.

With `COc1cc([C@H]2c3c(cc(OC)c(O)c3OC)C[C@@H](CO)[C@@H]2CO)ccc1O`, the inhibition in test [1] amounted to 24%. Besides, the IC50 in test [2] is greater than 100 µM.

On to `CC1(C)[C@@H](O)CC[C@]2(C)[C@H]3CC=C4[C@@H]5C[C@](C)(C(=O)O)C[C@@H](O)[C@]5(C)CC[C@@]4(C)[C@]3(C)CC[C@@H]12`, for which the IC50 in test [2] was found to be 26 µM.

Turning to `C[C@H]1C(=O)CC[C@@H]2[C@]1(C)CC[C@H]1[C@@]2(C)CC[C@@]2(C)[C@@H]3CC(C)(C)CC[C@]3(C)C[C@H](O)[C@]12C`, in test [1], the inhibition is 8%. In test [2], this compound gave an IC50 greater than 100 µM.

As for `C[C@H]1C(=O)CC[C@@H]2[C@]1(C)CC[C@H]1[C@@]2(C)CC[C@@]2(C)[C@@H]3C[C@](C)(CO)CC[C@]3(C)CC[C@]12C` [3-OXO-29-HYDROXYFRIEDELANE], in test [2], the IC50 was determined as 98 µM.

For the compound `Oc1cc(O)c2c(c1)O[C@H](c1ccc(O)c(O)c1)[C@H](O)C2` [(-)-EPICATECHIN], the inhibition in test [3] was 41%. The IC50 in test [2] is greater than 30 µM.

Compound `CC(=O)OC[C@]12[C@@H](OC(=O)c3ccccc3)C[C@@H]3[C@@H](OC(C)=O)[C@]1(OC3(C)C)[C@H](C)C[C@H](OC(C)=O)[C@@H]2O` [CELAHIN C] returned an IC50 in test [2] of 95 µM.

In the case of `Oc1cc(O)c2c(c1)O[C@H](c1ccc(O)c(O)c1)[C@@H](O)C2` [CIANIDANOL], the inhibition in test [3] is 38%. This compound returned a 50% inhibitory concentration (IC50) in test [2] greater than 30 µM.

In turn, `C[C@@H]1[C@H]2C3=CC[C@@H]4[C@@]5(C)CCC(=O)C(C)(C)[C@@H]5CC[C@@]4(C)[C@]3(C)CC[C@@]2(C)[C@@H](O)C[C@H]1C(=O)O` [DEMETHYLREGELIN] came in with an inhibition in test [1] of 26%. In test [2], this compound yielded a 50% inhibitory concentration (IC50) greater than 100 µM.

As for `Oc1cc(O)c2c(c1)O[C@H](c1cc(O)c(O)c(O)c1)[C@H](O)C2` [EPIGALLOCATECHIN], the inhibition in test [3] worked out at 19%. The compound also yielded an IC50 in test [2] greater than 30 µM.

In turn, `COc1cc([C@H]2c3cc(O)c(OC)cc3C[C@@H](CO)[C@@H]2CO)ccc1O` [ISOLARICIRESINOL] had an inhibition in test [1] of 36%. This compound came in with an IC50 in test [2] greater than 100 µM.

Turning to `O=c1c2cc(O)c(O)cc2oc2cc(O)c([C@@H]3O[C@H](CO)[C@@H](O)[C@H](O)[C@H]3O)c(O)c12` [MANGIFERIN], the IC50 in test [2] was found to be 3.2 µM.

The compound `CC1(C)[C@@H](O)CC[C@]2(C)[C@H]3CC=C4[C@@H]5C[C@](C)(C(=O)O)C[C@H](O)[C@]5(C)CC[C@@]4(C)[C@]3(C)CC[C@@H]12` [MAYTENFOLIC ACID] returned an IC50 in test [2] of 72 µM.

The compound `C[C@H]1C(=O)CC[C@@H]2[C@]1(C)CC[C@H]1[C@@]2(C)CC[C@@]2(C)[C@@H]3C[C@](C)(C(=O)O)CC[C@]3(C)CC[C@]12C` [MAYTENOIC ACID] registered an inhibition in test [1] of 44%. In test [2], this compound yielded an IC50 greater than 100 µM.

In the case of `C[C@@H]1[C@@]23CC[C@H]4[C@@](C)(CC[C@@]5(C)[C@@H]6C[C@](C)(C(=O)O)CC[C@]6(C)CC[C@]45C)[C@@H]2C[C@@H](O)[C@]1(O)OC3` [ORTHOSPHENIC ACID], the inhibition in test [1] turned out to be 19%. Besides, the IC50 in test [2] was greater than 100 µM.

In the case of `Cc1c(O)c(O)cc2c1CC[C@H]1[C@@]2(C)CC[C@@]2(C)[C@@H]3C[C@@H](C)C(=O)[C@@H](O)[C@]3(C)CC[C@]12C` [REGEOL A], the IC50 in test [2] amounted to 30 µM.

As for `C[C@@H]1[C@@]23CC[C@H]4[C@@](C)(CC[C@@]5(C)[C@@H]6C[C@](C)(C(=O)O)CC[C@]6(C)CC[C@]45C)[C@@H]2CC[C@@]1(O)OC3` [SALASPERMIC ACID], in test [1], the inhibition was 2%. This compound returned a concentration for half-maximal inhibition (IC50) in test [2] greater than 100 µM.

In test [2], `CC1=C(O)C(=O)C=C2C1=CC=C1[C@@]2(C)CC[C@@]2(C)[C@@H]3C[C@@H](C)C(=O)[C@@H](O)[C@]3(C)CC[C@]12C` [TINGENIN B] had a 50% inhibitory concentration (IC50) of 7 µM.

For the compound `CC1=C(O)C(=O)C=C2C1=CC=C1[C@@]2(C)CC[C@@]2(C)[C@@H]3C[C@@H](C)C(=O)C[C@]3(C)CC[C@]12C` [TINGENONE], the IC50 in test [2] was 13 µM.

`C[C@@H]1[C@H]2C3=CC[C@@H]4[C@@]5(C)CC[C@H](O)C(C)(C)[C@@H]5CC[C@@]4(C)[C@]3(C)CC[C@@]2(C)[C@@H](O)C[C@H]1C(=O)O` [TRIPTERYGIC ACID A] returned an inhibition in test [1] of 27%. In test [2], this compound had an IC50 greater than 100 µM.

On to `CC1=C2CC[C@H]3[C@@](C)(CC[C@@]4(C)[C@@H]5C[C@@H](C)C(=O)[C@@H](O)[C@]5(C)CC[C@]34C)[C@@H]2C[C@H](O)C1=O` [TRIPTOCALLINE A], for which it took 14 µM to reach half-maximal inhibition in test [2] (IC50).

Consider `C[C@H]1C(=O)[C@H](O)C[C@@H]2[C@]1(C)CC[C@H]1[C@@]2(C)CC[C@@]2(C)[C@@H]3C[C@](C)(C(=O)O)CC[C@]3(C)CC[C@]12C` [WILFOLIC ACID C], for which the inhibition in test [1] turned out to be 48%. For the same compound, the IC50 in test [2] is 100 µM.

In test [1], `CC1(C)CC[C@]2(C)CC[C@]3(C)C(=CC[C@@H]4[C@@]5(C)CC[C@H](O)C(C)(C)[C@@H]5CC[C@]43C)[C@@H]2C1` [beta-AMYRIN] had an inhibition of 6%. In addition, the concentration for half-maximal inhibition (IC50) in test [2] was greater than 100 µM.
